# Assay results from ChEMBL document CHEMBL1139499, “Nucleotides and pronucleotides of 2,2-bis(hydroxymethyl)methylenecyclopropane analogues of purine nucleosides: synthesis and antiviral activity” (J Med Chem, 2005).
# How the values were obtained:
# [1] = Cytotoxic concentration to inhibit replication in H-1 cells (in CEM cells); assay type: functional; settings: Homo sapiens, CCRF-CEM
# In short: (§1)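 EBV assayed in H-1 cells by DNA hybridization. Cytotoxicity determined separately in CEM cells. Single experiments unless specified otherwise.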
# [2] = tested on: MEF; experiment: Cytotoxic concentration against murine cytomegalovirus infected MEF cells; assay type: functional; settings: Mus musculus
# [3] = tested on: Human alphaherpesvirus 1; experiment: Effective concentration required to inhibit herpes simplex virus 1 in BSC-1 cells in ELISA; assay type: functional, organism-based; settings: Human alphaherpesvirus 1, BSC-1
# In short: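 HSV-1 assayed in BSC-1 cells with ELISA read-out; cytotoxicity in these assays determined in KB cells. Single experiments unless specified otherwise.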
# [4] = Effective concentration required to inhibit varicella zoster virus replication in HFF cells; assay type: functional, cell-based; settings: Human alphaherpesvirus 3, HFF
# In short: (§2)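 VZV assayed in HFF cells by cytopathic effect (CPE) inhibition or by plaque reduction. Single experiments unless specified otherwise.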
# [5] = tested on: Human alphaherpesvirus 1; experiment: Effective concentration required to inhibit herpes simplex virus 1 in vero cells in plaque reduction assay; assay type: functional, organism-based; settings: Human alphaherpesvirus 1, Vero
# In short: (§3)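 HSV-1 and HSV-2 assayed in Vero cells by plaque reduction. Single experiments unless specified otherwise.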
# [6] = tested on: Human gammaherpesvirus 4; experiment: Effective concentration required to inhibit Epstein-barr virus replication in H-1 cells in DNA hybridization assay; assay type: functional, organism-based; settings: human gammaherpesvirus 4, H-1; in short: as §1
# [7] = tested on: Human alphaherpesvirus 1; experiment: Effective concentration required to inhibit herpes simplex virus 1 in HFF cells in cytopathic effect (CPE) assay; assay type: functional, organism-based; settings: Human alphaherpesvirus 1, HFF
# In short: (§4)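 HSV-1 and HSV-2 assayed in HFF cells by cytopathic effect (CPE) inhibition and by plaque reduction. Cytotoxicity measured in HFF cells. Single experiments unless specified otherwise.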
# [8] = tested on: Human alphaherpesvirus 2; experiment: Effective concentration required to inhibit herpes simplex virus 2 in HFF cells in cytopathic effect (CPE) assay; assay type: functional, organism-based; settings: Human alphaherpesvirus 2, HFF; in short: as §4
# [9] = tested on: Hepatitis B virus; experiment: Effective concentration required to inhibit hepatitis B virus replication in 2.2.15 cells in DNA hybridization assay; assay type: functional, organism-based; settings: HepG2 2.2.15
# In short: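 HBV assayed in 2.2.15 cells by DNA hybridization. CC50 values are those from the EBV/H-1 cytotoxicity determination, run in CEM cells. Single experiments unless specified otherwise.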
# [10] = tested on: Human betaherpesvirus 5; experiment: Effective concentration for antiviral activity against AD169 strain of human cytomegalovirus in plaque reduction assay; assay type: functional, organism-based
# In short: (§5)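 Human CMV (Towne and AD169 strains) grown in HFF cell culture; antiviral effect read by plaque reduction or by cytopathic effect (CPE) inhibition. Cytotoxicity measured in HFF cells. Single experiments unless specified otherwise.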
# [11] = tested on: Human betaherpesvirus 5; experiment: Effective concentration for antiviral activity against towne strain of human cytomegalovirus in plaque reduction assay; assay type: functional, organism-based; in short: as §5
# [12] = tested on: Human alphaherpesvirus 2; experiment: Effective concentration required to inhibit herpes simplex virus 2 in vero cells in plaque reduction assay; assay type: functional, organism-based; settings: Human alphaherpesvirus 2, Vero; in short: as §3
# [13] = tested on: Daudi; experiment: Cytotoxic concentration to inhibit replication in daudi cells; assay type: functional; settings: Homo sapiens
# [14] = tested on: HFF; experiment: Cytotoxic concentration against towne strain of human cytomegalovirus infected HFF cells of human (visual cytotoxicity); assay type: functional; in short: as §5
# [15] = tested on: HFF; experiment: Cytotoxic concentration against AD169 strain of human cytomegalovirus infected HFF cells of human (by neutral red uptake); assay type: functional
# [16] = tested on: KB (Homo sapiens); experiment: Cytotoxic concentration required to inhibit KB cells
# [17] = tested on: Human gammaherpesvirus 4; experiment: Effective concentration required to inhibit Epstein-barr virus replication in daudi cells in viral capsid immunofluorescence ELISA; assay type: functional, organism-based; settings: human gammaherpesvirus 4, Daudi
# [18] = tested on: HFF; experiment: Cytotoxic concentration against AD169 strain of human cytomegalovirus infected HFF cells of human (by cytopathic effect inhibition assay); assay type: functional; in short: as §5
# [19] = tested on: HFF; experiment: Cytotoxic concentration against town strain of human cytomegalovirus infected HFF cells of human (visual cytotoxicity); assay type: functional; in short: as §5
# [20] = Effective concentration required to inhibit varicella zoster virus replication in HFF cells in cytopathic reduction assay; assay type: functional, cell-based; settings: Human alphaherpesvirus 3, HFF; in short: as §2
# [21] = Effective concentration required to inhibit varicella zoster virus replication in HFF cells in plaque reduction assay; assay type: functional, cell-based; settings: Human alphaherpesvirus 3, HFF; in short: as §2
# [22] = tested on: HFF; experiment: Cytotoxic concentration to inhibit herpes simplex virus 1 infected HFF cells; assay type: functional; settings: Homo sapiens; in short: as §4
# [23] = tested on: HFF; experiment: Cytotoxic concentration to inhibit herpes simplex virus 2 infected HFF cells; assay type: functional; settings: Homo sapiens; in short: as §4
# [24] = tested on: Vero; experiment: Cytotoxic concentration required to inhibit herpes simplex virus 1 infected vero cells; assay type: functional; settings: Chlorocebus sabaeus
# [25] = tested on: HFF; experiment: Cytotoxic concentration to inhibit Herpes simplex virus 1 infected HFF cells; assay type: functional; settings: Homo sapiens; in short: as §4
# [26] = tested on: HFF; experiment: Cytotoxic concentration to inhibit Herpes simplex virus 2 infected HFF cells; assay type: functional; settings: Homo sapiens; in short: as §4
# [27] = tested on: Vero; experiment: Cytotoxic concentration required to inhibit herpes simplex virus 2 infected vero cells; assay type: functional; settings: Chlorocebus sabaeus
# [28] = tested on: HFF; experiment: Cytotoxic concentration to inhibit replication in HFF cells in cytopathic effect inhibition assay; assay type: functional; settings: Homo sapiens; in short: as §5
# [29] = tested on: HFF; experiment: Cytotoxic concentration against towne strain of human cytomegalovirus infected HFF cells of human (visual cytotoxicity); range=100-200; assay type: functional; in short: as §5
# [30] = organism: Homo sapiens; experiment: Cytotoxic concentration to inhibit replication in 2.2.15 cells; assay type: functional; settings: HepG2 2.2.15
Compound,CC50 [1],CC50 [2],EC50 [3],EC50 [4],EC50 [5],EC50 [6],EC50 [7],EC50 [8],EC50 [9],EC50 [10],EC50 [11],EC50 [12],CC50 [13],CC50 [14],CC50 [15],CC50 [16],EC50 [17],CC50 [18],also measured
Nc1ncnc2c1ncn2/C=C1/CC1(CO)CO,> 50 µM,> 404 µM,50 µM,> 404 µM,> 50 µM,> 20 µM,> 404 µM,> 404 µM,> 10 µM,11.7 µM,2.4 µM,> 50 µM,> 202 µM,> 100 µM,> 404 µM,> 100 µM,,,
Nc1nc(O)c2ncn(/C=C3\CC34COP(=O)(O)OC4)c2n1 (stereo not given),> 100 µM,,> 100 µM,> 299 µM,> 50 µM,> 20 µM,> 299 µM,> 299 µM,> 20 µM,> 299 µM,> 100 µM,50 µM,> 150 µM,> 100 µM,,> 100 µM,> 150 µM,> 299 µM,
COC(=O)C(C)NP(=O)(OCC1(CO)C/C1=C\n1cnc2c(O)nc(N)nc21)Oc1ccccc1 (stereo not given),> 100 µM,,70 µM,> 198 µM,> 50 µM,> 20 µM,> 198 µM,> 198 µM,> 10 µM,> 198 µM,> 100 µM,> 50 µM,> 198 µM,> 100 µM,,> 100 µM,> 99 µM,> 198 µM,
Nc1nc(O)c2ncn(/C=C3\CC3(CO)COP(=O)(O)O)c2n1 (stereo not given),> 100 µM,,> 100 µM,> 291 µM,> 50 µM,> 20 µM,> 291 µM,> 291 µM,> 20 µM,> 291 µM,> 100 µM,> 50 µM,> 146 µM,,,> 100 µM,> 146 µM,> 291 µM,CC50 [19]: > 100 µM
COC(=O)C(C)NP(=O)(OCC1(CO)C/C1=C/n1cnc2c(O)nc(N)nc21)Oc1ccccc1 (stereo not given),35 µM,> 198 µM,> 100 µM,,> 50 µM,3.4 µM,> 198 µM,> 198 µM,4.1 µM,8.1 µM,3.6 µM,> 50 µM,> 198 µM,> 100 µM,> 198 µM,> 100 µM,> 99 µM,,EC50 [20]: 6.3 µM; EC50 [21]: 7.3 µM
COC(=O)C(C)NP(=O)(OCC1(CO)C/C1=C\n1cnc2c(N)ncnc21)Oc1ccccc1 (stereo not given),> 25 µM,,> 100 µM,> 205 µM,> 30 µM,> 20 µM,> 205 µM,> 205 µM,> 20 µM,> 205 µM,> 100 µM,> 30 µM,> 102 µM,> 100 µM,,> 100 µM,> 102 µM,> 205 µM,
Nc1nc(O)c2ncn(/C=C3/CC3(CO)COP(=O)(O)O)c2n1 (stereo not given),62 µM,175 µM,> 100 µM,> 291 µM,50 µM,2.3 µM,9.9 µM,23.3 µM,15 µM,1.1 µM,0.25 µM,> 50 µM,> 146 µM,100 µM,> 291 µM,> 100 µM,> 146 µM,,CC50 [22]: > 291 µM; CC50 [23]: > 291 µM
Nc1nc(O)c2ncn(/C=C3/CC34COP(=O)(O)OC4)c2n1 (stereo not given),> 100 µM,> 301 µM,20 µM,> 301 µM,16 µM,> 20 µM,> 301 µM,242 µM,0.8 µM,6 µM,20 µM,22 µM,> 150 µM,> 100 µM,> 301 µM,> 100 µM,0.96 µM,,CC50 [24]: > 100 µM
COC(=O)C(C)NP(=O)(OCC1(CO)C/C1=C/n1cnc2c(N)ncnc21)Oc1ccccc1 (stereo not given),3.8 µM,,55 µM,> 41 µM,> 40 µM,3 µM,21.1 µM,22.1 µM,12.8 µM,18.4 µM,3 µM,> 40 µM,> 102 µM,32 µM,200 µM,3.5 µM,> 102 µM,,CC50 [25]: 200 µM; CC50 [26]: 200 µM
Nc1nc2c(ncn2COCCO)c(=O)[nH]1 [ACYCLOVIR],,,1.5 µM,1.6 µM,13.5 µM,,0.9 µM,6.7 µM,,,,32.3 µM,> 222 µM,,,> 100 µM,1.1 µM,,CC50 [24]: > 200 µM; CC50 [27]: > 200 µM; CC50 [25]: > 444 µM; CC50 [28]: > 444 µM; CC50 [26]: > 444 µM
Nc1nc2c(ncn2/C=C2/CC2(CO)CO)c(=O)[nH]1 [FILOCICLOVIR],> 50 µM,> 380 µM,> 100 µM,> 380 µM,> 50 µM,,> 380 µM,> 380 µM,> 10 µM,0.49 µM,0.33 µM,> 50 µM,74 µM,,> 380 µM,> 100 µM,,,CC50 [29]: 200 µM
Nc1nc2c(ncn2COC(CO)CO)c(=O)[nH]1 [GANCICLOVIR],,> 392 µM,,,,5 µM,,,,1.6 µM,2.1 µM,,,,> 392 µM,,,,CC50 [19]: > 100 µM
Nc1ccn([C@@H]2CS[C@H](CO)O2)c(=O)n1 [LAMIVUDINE],,,,,,,,,0.05 µM,,,,,,,,,,CC50 [30]: > 100 µM
